Data as given in ChEMBL document CHEMBL4808254, “Further SAR studies on natural template based neuroprotective molecules for the treatment of Alzheimer's disease” (Bioorg Med Chem, 2021).
pIC50: −log10 of the molar value. Activity calls are given as the source filed them. The calls are words filed in the database; no cut-off is given here.

Tests used:
[1] = Antioxidant activity assessed as DPPH radical scavenging activity measured after 25 mins by microplate reader based assay; assay type: functional
Summary of the method: (§1)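 Test compound at serial concentrations (single 20 µM for percent values) mixed 1:1 with 200 µM DPPH in methanol; 25 min at 37 °C with shaking at 300 rpm; absorbance read at 517 nm. Percent scavenging taken against DPPH control; IC50 is the concentration that removes 50% of radical. Mean ± SD of three independent experiments.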

Acetylcholinesterase [2] = target: T1, Acetylcholinesterase (Homo sapiens, UniProt P22303); assay: Inhibition of AChE in human erythrocytes using acetylthiocholine iodide as substrate preincubated with enzyme for 30 mins followed by substrate addition and measured after 30 mins by Ellman's method; assay type: cell-based, Erythrocyte
T1 sequence (P22303 whole entry): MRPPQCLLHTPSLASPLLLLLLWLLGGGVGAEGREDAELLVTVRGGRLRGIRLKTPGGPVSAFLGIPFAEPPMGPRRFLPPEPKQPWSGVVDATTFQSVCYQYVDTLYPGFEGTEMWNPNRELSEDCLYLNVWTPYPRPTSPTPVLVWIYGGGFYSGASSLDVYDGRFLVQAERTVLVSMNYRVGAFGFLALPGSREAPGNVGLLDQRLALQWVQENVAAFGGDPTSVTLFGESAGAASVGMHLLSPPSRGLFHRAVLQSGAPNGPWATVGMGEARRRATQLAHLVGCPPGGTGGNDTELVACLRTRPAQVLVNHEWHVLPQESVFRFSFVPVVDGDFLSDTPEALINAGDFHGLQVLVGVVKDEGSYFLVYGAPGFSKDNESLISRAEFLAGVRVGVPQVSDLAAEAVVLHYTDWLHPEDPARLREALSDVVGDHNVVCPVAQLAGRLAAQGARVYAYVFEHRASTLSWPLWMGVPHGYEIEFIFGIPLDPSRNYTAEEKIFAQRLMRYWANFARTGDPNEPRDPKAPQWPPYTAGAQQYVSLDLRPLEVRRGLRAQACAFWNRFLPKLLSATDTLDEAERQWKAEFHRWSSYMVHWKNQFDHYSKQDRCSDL

Cholinesterase = Cholinesterase (Equus caballus, UniProt P81908); assay: Inhibition of equine serum BChE using butyrylthiocholine iodide as substrate preincubated with enzyme for 30 mins followed by substrate addition and measured after 30 mins by Ellman's method; assay type: cell-free
Chain of Cholinesterase (P81908 whole entry): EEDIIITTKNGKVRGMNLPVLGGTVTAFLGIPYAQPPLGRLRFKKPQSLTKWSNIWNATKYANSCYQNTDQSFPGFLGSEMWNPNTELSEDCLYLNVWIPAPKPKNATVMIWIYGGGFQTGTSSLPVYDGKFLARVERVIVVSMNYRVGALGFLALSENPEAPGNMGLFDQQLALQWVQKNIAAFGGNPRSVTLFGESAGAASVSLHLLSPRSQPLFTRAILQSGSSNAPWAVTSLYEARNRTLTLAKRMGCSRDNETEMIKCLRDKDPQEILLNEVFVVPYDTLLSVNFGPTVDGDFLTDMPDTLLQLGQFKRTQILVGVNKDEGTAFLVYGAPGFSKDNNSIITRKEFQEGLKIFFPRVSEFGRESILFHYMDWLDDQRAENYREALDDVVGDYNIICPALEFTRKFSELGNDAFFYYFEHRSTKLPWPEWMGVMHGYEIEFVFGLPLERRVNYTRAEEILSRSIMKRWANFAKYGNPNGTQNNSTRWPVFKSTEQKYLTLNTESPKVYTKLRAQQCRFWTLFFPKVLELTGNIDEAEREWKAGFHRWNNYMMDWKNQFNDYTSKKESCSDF
Summary of the method: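 Equine BChE (0.06 U/mL) preincubated with a range of inhibitor concentrations, 37 °C, 30 min. BTCI (15 mM) then added for 30 min, followed by DTNB (1.5 mM). A415 recorded. Mean ± SD of two or three independent experiments, each in triplicate.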

[3] = Antioxidant activity assessed as DPPH radical scavenging activity at 20 uM measured after 25 mins by microplate reader based assay relative to control; assay type: functional; summary of the method: as §1
Acetylcholinesterase [4] = target: T1, Acetylcholinesterase; assay: Inhibition of AChE in human erythrocytes using acetylthiocholine iodide as substrate at 20 uM preincubated with enzyme for 30 mins followed by substrate addition and measured after 30 mins by Ellman's method relative to control; assay type: cell-based; conditions: Erythrocyte, time 60.0 min
Summary of the method: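 hAChE (0.022 U/mL) preincubated with inhibitor at 20 µM, 37 °C, 30 min. ATCI (1.5 mM) then added and incubated a further 30 min, followed by DTNB (0.15 mM). Absorbance read at 415 nm. % inhibition = [(Ac − Ai)/Ac] × 100 against an uninhibited enzyme. Mean ± SD of two or three experiments run in triplicate.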

[5] = target: Cholinesterase (Equus caballus) (UniProt P81908); assay: Inhibition of equine serum BChE using butyrylthiocholine iodide as substrate at 20 uM preincubated with enzyme for 30 mins followed by substrate addition and measured after 30 mins by Ellman's method relative to control; assay type: cell-free; conditions: time 60.0 min
Chain of Cholinesterase (Equus caballus) (P81908 whole entry): as above
Summary of the method: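 Equine BChE (0.06 U/mL) preincubated with inhibitor at 20 µM, 37 °C, 30 min. BTCI (15 mM) then added and incubated a further 30 min, followed by DTNB (1.5 mM). Absorbance read at 415 nm. % inhibition taken relative to an enzyme-only control. Mean ± SD of two or three experiments run in triplicate.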

Acetylcholinesterase [6] = target: T1, Acetylcholinesterase; assay: Mixed inhibition of human erythrocyte AChE using different concentration of acetylthiocholine iodide as substrate preincubated with enzyme for 30 mins by Lineweaver-Burk plot analysis; assay type: tissue-based
Summary of the method: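 hAChE preincubated with inhibitor at three concentrations, 37 °C, 30 min. ATCI added at 0.5, 1.0, 1.5, 2.0 and 2.5 mM, then DTNB (0.15 mM). A415 recorded. Lineweaver-Burk double-reciprocal analysis used to assign the mechanism. Duplicate runs; mean ± SD of two independent experiments.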

[7] = Permeability of the compound in PBS buffer at pH 7.4 at 500 uM incubated for 18 hrs by PAMPA-BBB assay
[8] = target: Cholinesterase (Equus caballus) (UniProt P81908); assay: Mixed inhibition of equine serum BChE using different concentration of butyrylthiocholine iodide as substrate preincubated with enzyme for 30 mins by Lineweaver-Burk plot analysis; assay type: cell-free
Summary of the method: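 eqBChE preincubated with inhibitor at three concentrations, 37 °C, 30 min. BTCI added at 5, 10, 15, 20 and 25 mM, then DTNB (1.5 mM). Absorbance read at 415 nm. Double-reciprocal 1/[S] vs 1/V plots used to assign inhibition type. Duplicate runs; mean ± SD of two independent experiments.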

[9] = Metal chelating activity assessed as compound-Fe3+ complex formation at 600 uM measured after 24 hrs at pH 7.4 in presence Fecl3.6H2O by UV-Vis spectroscopic analysis
Summary of the method: (§2)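 600 µM compound and 600 µM FeCl3·6H2O, both in methanol, mixed in equal volume and shaken at 1000 rpm for 24 h at 25 °C, then UV-scanned. For pH 7.4, diluted DIPEA added before rescanning. Spectra recorded from 300 to 700 nm, with the d–d region at 400–700 nm. Run in duplicate.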

N2a [10] = assay: Neuroprotective activity against H2O2-induced neurotoxicity in mouse N2a cells assessed as increase in cell viability at 1 to 20 uM preincubated for 24 hrs followed by co-incubation with H2O2 and measured after 24 hrs by MTT assay; assay type: functional, cell-based; conditions: dose 1-20 µM, time 48.0 hrs
Summary of the method: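 N2a cells seeded at 1 × 10^4/well and left overnight. Pre-incubated 24 h with 1, 2.5, 5, 10 or 20 µM, then co-incubated with 600 µM H2O2 for a further 24 h. MTT added for 4 h at 37 °C and formazan extracted in 0.04 N HCl/isopropanol for 1 h. OD read at 570 nm; viability as percent of untreated control. Three independent experiments, mean ± SEM.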

[11] = Metal chelating activity assessed as compound-Fe3+ complex formation at 600 uM measured after 24 hrs at pH 4.2 in presence Fecl3.6H2O by UV-Vis spectroscopic analysis; summary of the method: as §2
Mus musculus = assay: Reversal of scopolamine induced cognitive memory impairment in C57BL/6 mouse assessed as escape latency time at 10 mg/kg, po administered 30 mins prior to scopolamine injection daily for 14 days by Morris water maze test (reference value: 50.11 +/-5.91 secs); assay type: functional; conditions: time 14 day
N2a [12] = assay: Cytotoxicity against mouse N2a cells assessed as effect on cell viability at 0.01 to 20 uM measured after 24 hrs by MTT assay; assay type: cell-based; conditions: dose 0.01-20 µM
Summary of the method: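 Neuro2a cells seeded at 1 × 10^4/well and left overnight to adhere. Exposed to 0.01, 0.1, 1, 2.5, 5, 10 or 20 µM in triplicate for 24 h at 37 °C in 5% CO2. Viability then read by MTT and expressed as percent of untreated cells. Mean ± SE of three independent experiments.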

[13] = Metal chelating activity assessed as mole fraction required to show 1:1 stoichiometry for compound-Fe3+ complex formation measured after 24 hrs in presence Fecl3.6H2O by Job's plot analysis
Summary of the method: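 Stoichiometry by molar-ratio titration of compound against FeCl3 in methanol (0–10 ratio) at room temperature with UV spectra recorded. Job's plot built from Fe(III) mole fraction against absorbance. Means of duplicate runs.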

SMILES	pIC50 [1]	pIC50 (Acetylcholinesterase [2])	pIC50 (Cholinesterase)	Activity [3]	inhibition (Acetylcholinesterase [4])	also measured
COc1cc(/C=C/C(=O)N2CCN(Cc3ccc(F)cc3)CC2)ccc1O	4.28	4.84	4.83	23.1%		
COc1cc(/C=C/C(=O)N2CCN(Cc3ccccc3F)CC2)ccc1O			4.80		34.2%	
COc1cccc(NC(=O)CCNC(=O)/C=C/c2ccc(O)c(OC)c2)c1		5.62	4.95	21.3%		
COc1cc(/C=C/C(=O)N2CCN(Cc3cccc([N+](=O)[O-])c3)CC2)ccc1O			4.84		38.8%	
COc1cc(/C=C/C(=O)N2CCN(Cc3ccc(C)cc3)CC2)ccc1O			4.83		43.2%	
COc1cc(/C=C/C(=O)NCC(=O)NCCc2c[nH]c3ccc(Cl)cc23)ccc1O	4.63	6.08	5.89	47.3%		
COc1cc(/C=C/C(=O)N2CCN(Cc3ccccc3)CC2)ccc1O	4.50	4.87		38.4%		inhibition [5]: 45.1%
COc1cc(/C=C/C(=O)N2CCN(Cc3cccc(F)c3)CC2)ccc1O	4.58	4.88	4.85	40.2%		inhibition (Acetylcholinesterase [6]): Active; Papp at 18 h, 500 µM [7]: 9.57 ×10⁻⁶ cm/s; inhibition [8]: Active
COc1cc(/C=C/C(=O)N2CCN(Cc3ccc(C#N)cc3)CC2)ccc1O			4.81		39.4%	
COc1cc(/C=C/C(=O)N2CCN(Cc3cccc(C#N)c3)CC2)ccc1O			4.83		42.4%	
COc1cc(/C=C/C(=O)NCC(=O)NCCc2c[nH]c3ccccc23)ccc1O	4.54	5.85	5.50	38.5%		
COc1cc(/C=C/C(=O)N2CCN(Cc3ccccc3Cl)CC2)ccc1O			4.82		47%	
COc1cccc(N2CCN(C(=O)/C=C/c3ccc(O)c(OC)c3)CC2)c1	4.21					
COc1cc(/C=C/C(=O)N2CCN(Cc3ccccc3C)CC2)ccc1O			4.82		43.1%	
COc1cc(/C=C/C(=O)NCCC(=O)Nc2ccc(Cl)cc2)ccc1O	4.07	5.27	5.15	18.7%		
COc1cc(/C=C/C(=O)O)ccc1O [FERULATE]	4.23			33.1%	15.1%	inhibition [5]: 17.1%
COc1cc(/C=C/C(=O)N2CCN(Cc3cccc(Cl)c3)CC2)ccc1O	4.21	4.81	4.83	23.1%		
COc1ccc2[nH]cc(CCNC(=O)CNC(=O)/C=C/c3ccc(O)c(OC)c3)c2c1	4.69	6.02	5.91	51.9%		Activity [9]: Active; Activity (N2a [10]): Active; Activity [11]: Active; Time (Mus musculus): 32.28 s; inhibition (Acetylcholinesterase [6]): Active; Activity (N2a [12]): Non-Toxic; Papp at 18 h, 500 µM [7]: 8.51 ×10⁻⁶ cm/s; Activity [13]: 50%; inhibition [8]: Active
COc1ccc(CN2CCN(C(=O)/C=C/c3ccc(O)c(OC)c3)CC2)cc1	4.33	4.79		30.5%		inhibition [5]: 45.1%
COc1cc(/C=C/C(=O)NCCC(=O)Nc2ccccc2)ccc1O	4.02	4.83	4.79	10.6%		
COc1cc(/C=C/C(=O)N2CCN(Cc3ccc(Cl)cc3)CC2)ccc1O	4.20		4.80	32.4%	37.3%	
COc1cc(/C=C/C(=O)N2CCN(Cc3ccccc3C#N)CC2)ccc1O			4.83		45.4%	
COc1cccc(CN2CCN(C(=O)/C=C/c3ccc(O)c(OC)c3)CC2)c1		4.82				inhibition [5]: 49.1%
COc1cc(/C=C/C(=O)N2CCN(Cc3cccc(C)c3)CC2)ccc1O	4.18		4.83	26.3%	45.5%	
COc1cc(/C=C/C(=O)NCC(=O)Nc2ccc3[nH]ccc3c2)ccc1O	4.24					
